Article PMC12400138 (Molecular and Clinical Oncology, 2025)
Where two headings read alike, the source gives them in different places.

What was measured:
HK1 [1] = assay: MTS assay, HK1; type: cell-based, human; details: read-out: IC50 value
In short: (§1)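 Cell lines were seeded per well in 96-well plates: C666-1 at 30,000, HK1 at 10,000, NP69SV40T at 15,000 and NP460hTert at 15,000. After 2 h at 37°C in 5% CO2, test compound was added at 0.8-200 nM (rocaglates) or 0.15-20 µM (second compound). Vehicle was 0.1% DMSO final, or NaH2PO4. MTS was added after 1-3 days for 1-4 h, reading A490 minus A630. IC50 was fitted from % signal versus vehicle.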

NP69SV40T = assay: MTS assay, NP69SV40T; type: cell-based, human; details: read-out: IC50 value
In short: as §1

NP460hTert = assay: MTS assay, NP460hTert; type: cell-based, human; details: read-out: IC50 value
In short: as §1

HK1 [2] = assay: Flow cytometric analysis of cell cycle progression; type: cell-based, human
In short: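 HK1 cells were seeded at 1.0x10^5 cells/0.5 ml/well in 12-well plates. After 2 h, test compound was added at 5 nM, 10 nM or 1 µM, alone or combined. Exposure lasted 2-3 days. Adherent and floating cells were pelleted and stained in hypotonic buffer (propidium iodide, RNase A, sodium citrate, Triton X) on ice, in the dark, for 10 min. ≥10,000 events were acquired by flow cytometry, and DNA-content histograms were modelled for cycle phases.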

[3] = toxicity studies mostly in murine models; cited from earlier work
HK1 [4] = assay: FITC Annexin V/PI apoptosis assay; type: cell-based, human; details: 3 days post-treatment, 1 μM
In short: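 HK1 cells were seeded at 1.0x10^5 cells/0.5 ml/well in 12-well plates. After ~2 h, test compound was added at 5 nM, 10 nM or 1 µM, alone or combined, for 3 days. Adherent and floating cells were stained with FITC-Annexin V and PI in binding buffer for 15 min in the dark. Samples were diluted, kept on ice and analysed by flow cytometry, acquiring 10,000 events per sample.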

[5] = system: NPC cell lines or nasopharyngeal epithelial cells; assay: MTS assay, summary over cell lines; type: cell-based; details: Homo sapiens, read-out: IC50 values
In short: as §1

normal bone marrow cells = details: 1 µΜ, two days; cited from earlier work
[6] = advanced hematologic malignancy patients; phase I dose-escalation; cited from earlier work
C666-1 = assay: MTS assay, C666-1; type: cell-based, human
In short: as §1

[7] = silvestrol 5 nM, episilvestrol 10 nM or combination with 1 µM CX-5461

For `COC(=O)[C@H]1[C@@H](O)[C@@]2(O)c3c(OC)cc(O[C@@H]4O[C@@H]([C@H](O)CO)CO[C@H]4OC)cc3O[C@@]2(c2ccc(OC)cc2)[C@@H]1c1ccccc1` [Silvestrol, silvestrol], the IC50 (HK1 [1]; Homo sapiens, HK-1, 24 h) was 132 nM, the IC50 (HK1 [1]; Homo sapiens, HK-1, 48 h) was 7 nM and the IC50 (NP69SV40T; Homo sapiens, 24 h) was 58 nM. For the same molecule, the IC50 (NP69SV40T; Homo sapiens, 48 h) was 8 nM, the IC50 (NP460hTert; Homo sapiens, 24 h) was 9 nM and the IC50 (NP460hTert; Homo sapiens, 48 h) was 9 nM. For the same molecule, the cell cycle arrest (HK1 [2]; [7]) was “arrested cells at G0/G1” and the tolerability [3] was “well tolerated”.

In the case of `Cc1cnc(CNC(=O)c2c(=O)c3ccc(N4CCCN(C)CC4)nc3n3c2sc2ccccc23)cn1` [CX-5461, reference compound], the IC50 (HK1 [1]; Homo sapiens, HK-1, 24 h) is reported as 2000 nM, the IC50 (HK1 [1]; Homo sapiens, HK-1, 48 h) is reported as 1000 nM and the IC50 (NP69SV40T; Homo sapiens, 24 h) is reported as 6000 nM. For the same molecule, the IC50 (NP69SV40T; Homo sapiens, 48 h) was 1000 nM, the IC50 (NP460hTert; Homo sapiens, 24 h) was 500 nM and the IC50 (NP460hTert; Homo sapiens, 48 h) was 400 nM. For the same molecule, the cell cycle arrest (HK1 [2]; 1 µM) was “arrested cells at S-phase and G2/M”, the “% apoptosis (percentage of total apoptosis)” value (HK1 [4]) was < 20% and the IC50 [5] was 400 to 6000 nM. The cell death (normal bone marrow cells) was “minimal cell death” and the tolerability [6] was “well tolerated”.

Work on `COC(=O)[C@H]1[C@@H](O)[C@@]2(O)c3c(OC)cc(O[C@@H]4O[C@@H]([C@@H](O)CO)CO[C@H]4OC)cc3O[C@@]2(c2ccc(OC)cc2)[C@@H]1c1ccccc1` [Episilvestrol, episilvestrol] yielded an IC50 (C666-1; read-out: IC50 value, 1 day post-treatment) of 56 nM, an IC50 (C666-1; read-out: IC50 value, 2 days post-treatment) of 18 nM and an IC50 (C666-1; read-out: IC50 value, 3 days post-treatment) of 10 nM. It also gave an IC50 (HK1 [1]; HK1, 1 day post-treatment) of 60 nM, an IC50 (HK1 [1]; HK1, 2 days post-treatment) of 13 nM and an IC50 (HK1 [1]; HK1, 3 days post-treatment) of 10 nM. It also gave an IC50 (NP69SV40T; NP69SV40T, 1 day post-treatment) of 68 nM, an IC50 (NP69SV40T; NP69SV40T, 2 days post-treatment) of 19 nM and an IC50 (NP69SV40T; NP69SV40T, 3 days post-treatment) of 10 nM. The IC50 (NP460hTert; NP460hTert, 1 day post-treatment) was 14 nM, the IC50 (NP460hTert; NP460hTert, 2 days post-treatment) was 20 nM and the IC50 (NP460hTert; NP460hTert, 3 days post-treatment) was 10 nM. The cell cycle arrest (HK1 [2]; [7]) was “arrested cells at G0/G1”.
